According to ChEMBL document CHEMBL4673180, “Synthesis of quinone imine and sulphur-containing compounds with antitumor and trypanocidal activities: redox and biological implications” (RSC Med Chem, 2020):

Tests used:
[1] = Cytotoxicity against human Lucena1 cells assessed as reduction in cell viability after 72 hrs by MTT assay; type: functional, cell-based; conditions: Lucena 1, 72 h
Summary of the method: (§1)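 Cells were grown in medium with 10% FBS, 2 mM L-glutamine, penicillin and streptomycin at 37 °C, 5% CO2. Seeding per well was 0.1 × 10^6 for leukaemia, PC3, L929 and NCI-H460, and 0.7 × 10^5 for HCT-116. Compounds in DMSO (0.1% final) were applied for 72 h. MTT (0.5 mg/mL) was added for 3 h, formazan dissolved in DMSO, and absorbance read at 550 nm. IC50 by nonlinear regression; three independent experiments in triplicate.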

[2] = tested on: HCT-116; assay: Cytotoxicity against human HCT-116 cells assessed as reduction in cell viability after 72 hrs by MTT assay; type: functional, cell-based; conditions: HCT-116, 72 h; summary of the method: as §1
[3] = Selectivity index, ratio of IC50 for mouse L929 cells to IC50 for human NCI-H460 cells after 72 hrs by MTT assay; type: toxicity; conditions: L929 cells versus NCI-H460 cells, read-out: Ratio IC50
Summary of the method: (§2)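 Both cell types were kept in medium with 10% FBS, 2 mM L-glutamine and penicillin/streptomycin at 37 °C, 5% CO2. Seeding was 0.7 × 10^5 cells per well for HCT-116, 0.1 × 10^6 for the other lines. Cells got compound in DMSO (0.1% final) for 72 h, then 0.5 mg/mL MTT for 3 h, with formazan read at 550 nm. IC50 came from nonlinear regression over three independent experiments in triplicate. SI is the L929 IC50 divided by the cancer-line IC50.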

[4] = tested on: K562; assay: Cytotoxicity against human K562 cells assessed as reduction in cell viability after 72 hrs by MTT assay; type: functional, cell-based; conditions: K562, 72 h; summary of the method: as §1
[5] = tested on: L929; assay: Cytotoxicity against mouse L929 cells assessed as reduction in cell viability after 72 hrs by MTT assay; type: cell-based; conditions: L929, 72 h; summary of the method: as §1
[6] = tested on: PC-3; assay: Cytotoxicity against human PC-3 cells assessed as reduction in cell viability after 72 hrs by MTT assay; type: functional, cell-based; conditions: PC-3, 72 h; summary of the method: as §1
[7] = Selectivity index, ratio of IC50 for mouse L929 cells to IC50 for human HL-60cells after 72 hrs by MTT assay; type: toxicity; conditions: L929 cells versus HL-60 cells, read-out: Ratio IC50; summary of the method: as §2
[8] = Selectivity index, ratio of IC50 for mouse L929 cells to IC50 for human HCT116 cells after 72 hrs by MTT assay; type: toxicity; conditions: L929 cells versus HCT116 cells, read-out: Ratio IC50; summary of the method: as §2
[9] = tested on: NCI-H460; assay: Cytotoxicity against human NCI-H460 cells assessed as reduction in cell viability after 72 hrs by MTT assay; type: functional, cell-based; conditions: NCI-H460, 72 h
Summary of the method: as §1, with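 “CO2.” for “CO2. Seeding per well was 0.1 × 10^6 for leukaemia, PC3, L929 and NCI-H460, and 0.7 × 10^5 for HCT-116.”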

[10] = tested on: HL-60; assay: Cytotoxicity against human HL-60 cells assessed as reduction in cell viability after 72 hrs by MTT assay; type: functional, cell-based; conditions: HL-60, 72 h
Summary of the method: as §1, with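 “CO2.” for “CO2. Seeding per well was 0.1 × 10^6 for leukaemia, PC3, L929 and NCI-H460, and 0.7 × 10^5 for HCT-116.”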

[11] = Selectivity index, ratio of IC50 for mouse L929 cells to IC50 for human K-562 cells after 72 hrs by MTT assay; type: toxicity; conditions: L929 cells versus K-562 cells, read-out: Ratio IC50; summary of the method: as §2
[12] = Selectivity index, ratio of IC50 for mouse L929 cells to IC50 for human Lucena1 cells after 72 hrs by MTT assay
Summary of the method: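 Selectivity index is the ratio of IC50 in murine L929 fibroblasts to IC50 in Lucena 1 cells, each measured by 72 h MTT assay (absorbance 550 nm). IC50 values came from nonlinear regression of three independent experiments in triplicate.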

[13] = Selectivity index, ratio of IC50 for mouse L929 cells to IC50 for human PC3 cells after 72 hrs by MTT assay; type: toxicity; conditions: L929 cells versus PC3 cells, read-out: Ratio IC50; summary of the method: as §2
[14] = Selectivity index, ratio of LC50 for cytotoxicity against albino Swiss mouse peritoneal macrophages to IC50 for Antitrypanosomal activity against Trypanosoma cruzi Y strain bloodstream trypomastigotes assessed as lysis of parasite in presence of 5 % mouse blood; type: toxicity
Summary of the method: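 Y-strain bloodstream trypomastigotes came from infected albino mice at peak parasitaemia and were purified by differential centrifugation. They were resuspended at 10^7/mL in RPMI with 10% mouse blood and mixed 1:1 with compound at twice the final concentration (DMSO ≤0.4%). Incubation was 24 h at 4 °C (5% blood per footnote).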

[15] = tested on: Trypanosoma cruzi; assay: Antitrypanosomal activity against Trypanosoma cruzi Y strain bloodstream trypomastigotes assessed as lysis of parasite in presence of 5 % mouse blood incubated for 24 hrs by Neubauer chamber method; type: functional, organism-based
Summary of the method: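 Y strain bloodstream trypomastigotes came from infected albino mice at peak parasitaemia, purified by differential centrifugation, in RPMI at 10^7 cells/mL with 10% mouse blood. They were mixed 1:1 with compound at twice the final concentration (5% blood final), 24 h at 4 °C, with DMSO ≤0.4% final. Neubauer chamber counting; IC50 is 50% lysis; at least three independent experiments.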

[16] = Cytotoxicity against albino Swiss mouse peritoneal macrophages assessed as reduction in cell viability incubated for 24 hrs by Presto blue assay; type: tissue-based, Macrophage; conditions: read-out: LC50
Summary of the method: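 Primary peritoneal macrophages from Albino Swiss mice were seeded at 2.5 × 10^4 cells per well in RPMI-1640 (pH 7.2, 10% FBS, 2 mM glutamine) and grown 24 h at 37 °C. They were then treated 24 h at 37 °C with compound from DMSO stock (final DMSO ≤0.4%).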

Row | Structure (SMILES) | IC50 [1] | IC50 [2] | selectivity ratio at 72 h [3] | IC50 [4] | IC50 [5] | IC50 [6] | selectivity ratio at 72 h [7] | selectivity ratio at 72 h [8] | IC50 [9] | IC50 [10] | selectivity ratio at 72 h [11] | Ratio IC50 [12] | selectivity ratio at 72 h [13] | selectivity ratio [14] | IC50 [15] | CC50 at 24 h [16]
1 | C#CCOC1=C/C(=N\c2ccc(F)cc2)c2ccccc2C1=O | 17 µM | 18.7 µM | 1.9 | 13.5 µM | > 20 µM | > 20 µM | 3.6 | 1.8 | 17 µM | 9.2 µM | 2.4 | 1.9 | 1 |  |  | 
2 | C#CCOC1=C/C(=N\c2ccc(OC)cc2)c2ccccc2C1=O | 11.4 µM | 10.7 µM | 3.3 | > 20 µM | > 20 µM | 8.82 µM | 4.4 | 2.9 | 9.45 µM | 7.18 µM | 1 | 2.8 | 3.6 |  |  | 
3 | Cc1ccc(S(=O)(=O)n2cc(COC3=C/C(=N\c4ccc(F)cc4)c4ccccc4C3=O)nn2)cc1 | 6.58 µM | 5.75 µM | 2.7 | 7.7 µM | > 20 µM | 2.03 µM | 2.6 | 3.5 | 7.36 µM | 7.52 µM | 2.6 | 3 | 9.8 | > 18.6 | > 500 µM | 26.9 µM
4 | C#CCOC1=C/C(=N\c2ccc(I)cc2)c2ccccc2C1=O | 15.1 µM | 16.5 µM | 1 | 17 µM | > 20 µM | > 20 µM | 2 | 1.5 | > 20 µM | 11.9 µM | 1.4 | 1.6 | 1 |  |  | 
5 | COc1ccc(/N=C2\C=C(OCc3cn(S(=O)(=O)c4ccc(C)cc4)nn3)C(=O)c3ccccc32)cc1 | 4.58 µM | 7.43 µM | 2.6 | > 20 µM | > 20 µM | > 20 µM | 3.3 | 2.9 | 8.39 µM | 6.96 µM | 1 | 5.4 | 1 | > 11.3 | > 500 µM | 44.3 µM
6 | Cc1ccc(S(=O)(=O)n2cc(COC3=C/C(=N\c4ccc(Cl)cc4)c4ccccc4C3=O)nn2)cc1 | 3.16 µM | 9.44 µM | 1.6 | 9.8 µM | > 20 µM | > 20 µM | 2.8 | 2 | 12.1 µM | 6.92 µM | 2 | 6.1 | 1 |  | > 500 µM | > 100 µM
7 | C#CCOC1=C/C(=N\c2ccc(C)cc2)c2ccccc2C1=O | 14.1 µM | > 20 µM | 2 | > 20 µM | > 20 µM | 18.4 µM | 2.8 | 1.6 | 16.9 µM | 12 µM | 1.5 | 2.4 | 1.8 |  |  | 
8 | Cc1ccc(/N=C2\C=C(OCc3cn(S(=O)(=O)c4ccc(C)cc4)nn3)C(=O)c3ccccc32)cc1 | 1.44 µM | 3.61 µM | 2.2 | 6.22 µM | 17.7 µM | 2.65 µM | 3.3 | 4.9 | 8.02 µM | 5.42 µM | 2.9 | 12.3 | 6.7 | > 5.65 | > 500 µM | 88.5 µM
9 | C#CCOC1=C/C(=N\c2ccc(C(C)=O)cc2)c2ccccc2C1=O | 16.2 µM | > 20 µM | 1 | > 20 µM | > 20 µM | 12.5 µM | 1.1 | 1 | > 20 µM | > 20 µM | 1 | 1.9 | 24 |  |  | 
10 | CC(=O)c1ccc(/N=C2\C=C(OCc3cn(S(=O)(=O)c4ccc(C)cc4)nn3)C(=O)c3ccccc32)cc1 | 6.46 µM | 6.27 µM | 0.7 | 5.52 µM | 10.8 µM | 3.91 µM | 2 | 1.7 | 15.8 µM | 5.3 µM | 1.9 | 1.7 | 2.7 | > 12.3 | > 500 µM | 40.6 µM
11 | C#CCOC1=C/C(=N\c2ccccc2)c2ccccc2C1=O | > 20 µM | > 20 µM | 1.6 | > 20 µM | > 20 µM | 14.1 µM | 2 | 1.2 | > 20 µM | 17.4 µM | 1 | 1.5 | 2.5 |  |  | 
12 | COc1cccc2c1C(=O)c1c(O)c3c(c(O)c1C2=O)C[C@@](O)(C(=O)CO)C[C@@H]3O[C@H]1C[C@H](N)[C@H](O)[C@H](C)O1 [DOXORUBICIN] | 0.18 µM |  |  | 0.49 µM |  |  |  |  |  |  |  |  |  |  |  | 
13 | Cc1ccc(S(=O)(=O)n2cc(COC3=C/C(=N\c4ccc(I)cc4)c4ccccc4C3=O)nn2)cc1 | 2.9 µM | > 16.4 µM | 1 | 10.8 µM | > 16.4 µM | > 16.4 µM | 2.6 | 1 | > 16.4 µM | 6.31 µM | 1.5 | 5.6 | 1 |  | > 500 µM | > 100 µM
14 | C#CCOC1=C/C(=N\c2ccc(Br)cc2)c2ccccc2C1=O | 12.5 µM | > 20 µM | 1.3 | > 20 µM | > 20 µM | 15.9 µM | 1.9 | 1.2 | > 20 µM | 14.2 µM | 1.2 | 2.2 | 1.7 |  |  | 
